The record followed here is ChEMBL document CHEMBL1154062, “Novel and potent small-molecule urotensin II receptor agonists” (Bioorg Med Chem, 2009).

What all share (type): functional, cell-based
For one assay, the target named is T1, Urotensin-2 receptor (Homo sapiens, UniProt Q9UKP6).
T1 sequence (Q9UKP6 whole entry): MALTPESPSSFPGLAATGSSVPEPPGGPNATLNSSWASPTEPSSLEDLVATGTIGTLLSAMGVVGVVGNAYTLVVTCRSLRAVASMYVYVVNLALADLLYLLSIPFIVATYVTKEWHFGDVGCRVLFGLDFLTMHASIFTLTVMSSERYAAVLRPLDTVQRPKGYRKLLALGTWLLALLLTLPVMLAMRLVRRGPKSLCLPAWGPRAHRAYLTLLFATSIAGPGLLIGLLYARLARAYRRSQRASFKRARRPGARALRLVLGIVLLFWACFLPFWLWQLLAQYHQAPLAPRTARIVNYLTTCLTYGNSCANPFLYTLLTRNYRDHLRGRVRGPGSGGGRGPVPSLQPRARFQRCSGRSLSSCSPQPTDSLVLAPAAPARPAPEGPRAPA
The assay can be described thus: (§1) Agonist activity against human urotensin 2 receptor expressed in […] cells assessed as beta-galactosidase activity after 5 days by R-SAT assay. In a few lines: (§2)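 NIH-3T3 cells grown to 80% confluence in DMEM with 10% bovine calf serum, transiently transfected in roller bottles for 18 h with human UT receptor plus β-galactosidase marker, then frozen. Thawed cells were plated in DMEM with 0.4% calf serum and 30% UltraCulture onto compound. They were incubated 5 days in 5% CO2, with reporter read at 420 nm. Eight doses in triplicate; EC50 from 2–5 determinations; efficacy normalized to UII = 100%.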

Assay [1] deals with T2, Urotensin-2 receptor (Homo sapiens) (UniProt Q9UKP6).
T2 sequence (whole entry): T1 sequence (Q9UKP6 whole entry)
The assay can be described thus: Agonist activity against human urotensin 2 receptor expressed in […] cells assessed as beta-galactosidase activity after 5 days by R-SAT assay relative to urotensin 2. The gist of the method:
as §2

Assay [2] deals with T2, Urotensin-2 receptor (Homo sapiens). The description is as §1. In a few lines:
as §2

SMILES strings stand for the structures. Active and inactive are the calls of the source. The rule behind the calls is not given here.

Take `O=C(NC(CCN1CCCCC1)c1ccc(Cl)cc1)c1ccc(-c2ccccc2)cc1` (configuration not stated): the EC50 (in general, the concentration at which the effect is half-maximal) at Urotensin-2 receptor is 661 nM. The Efficacy in assay [1] came out at 57%. As to `CN(C)CC[C@@H](NC(=O)c1ccc(-c2ccccc2)cc1)c1ccc(Cl)cc1`, the Efficacy in assay [1] turned out to be 96%. Take `CN(C)CCC(NC(=O)c1cccc(-c2ccc3ccccc3c2)c1)c1ccc2ccccc2c1` (configuration not stated): the EC50 on Urotensin-2 receptor was 3470 nM. In the case of `CN(C)CCC(NC(=O)c1cccc(-c2ccccc2)c1)c1ccc2ccccc2c1` (configuration not stated), the EC50 at Urotensin-2 receptor is 537 nM. The Efficacy in assay [1] turned out to be 67%.

As for `CN(C)CCC(NC(=O)c1ccc(-c2ccc(Cl)cc2)cc1)c1ccc(Cl)cc1` (configuration not stated), the EC50 on Urotensin-2 receptor was 75.9 nM. The Efficacy in assay [1] was 137%. As for `Cc1ccc(C(CCN(C)C)NC(=O)c2ccc(-c3ccc4ccccc4c3)cc2)cc1` (configuration not stated), the EC50 at Urotensin-2 receptor is 813 nM. Further, the Efficacy in assay [1] turned out to be 83%. With `COc1ccc(-c2cccc(C(=O)NC(CCN(C)C)c3ccc(Cl)cc3)c2)cc1` (configuration not stated), the concentration giving a half-maximal response (EC50) at Urotensin-2 receptor is 575 nM. Further, the Efficacy in assay [1] stood at 78%.

For the compound `Cc1ccc(C(CCN(C)C)NC(=O)c2ccc(-c3ccccc3)cc2)cc1` (configuration not stated), the half-maximal effective concentration (EC50) on Urotensin-2 receptor is 200 nM. The Efficacy in assay [1] is 114%. With `Cc1ccc(C(CCN(C)C)NC(=O)c2cccc(-c3ccc(Cl)cc3)c2)cc1` (configuration not stated), the EC50 at Urotensin-2 receptor was 646 nM. For the same compound, the Efficacy in assay [1] amounted to 39%.

Turning to `CN(C)CCC(NC(=O)c1ccc(-c2ccc3ccccc3c2)cc1)c1ccc(Cl)cc1` (configuration not stated), the EC50 on Urotensin-2 receptor is 309 nM. The Efficacy in assay [1] came out at 131%. As for `O=C(NC(CCN1CCCCC1)c1ccc(Cl)cc1)c1ccccc1` (configuration not stated), the EC50 at Urotensin-2 receptor is 6460 nM. Besides, in assay [1], the Efficacy was found to be 55%. For `Cc1ccc(C(CCN(C)C)NC(=O)c2ccc(-c3ccc(Cl)cc3)cc2)cc1` (configuration not stated), on Urotensin-2 receptor, the EC50 is 126 nM. For the same compound, the Efficacy in assay [1] was found to be 108%. Take `COc1ccc(-c2ccc(C(=O)NC(CCN(C)C)c3ccc(C)cc3)cc2)cc1` (configuration not stated): the 50% effective concentration (EC50) on Urotensin-2 receptor was 347 nM. In addition, the Efficacy in assay [1] amounted to 119%. For the compound `CN(C)CCC(NC(=O)c1ccc(-c2ccc(Cl)cc2)cc1)c1ccc2ccccc2c1` (configuration not stated), the EC50 on Urotensin-2 receptor is 43.7 nM. In addition, in assay [1], the Efficacy came to 129%.

Turning to `COc1ccc(-c2cccc(C(=O)NC(CCN(C)C)c3ccc4ccccc4c3)c2)cc1` (configuration not stated), the 50% effective concentration (EC50) at Urotensin-2 receptor is 646 nM. Moreover, in assay [1], the Efficacy came out at 50%. For `COc1ccc(-c2cccc(C(=O)NC(CCN(C)C)c3ccc(C)cc3)c2)cc1` (configuration not stated), the EC50 on Urotensin-2 receptor was 1070 nM. In addition, the Efficacy in assay [1] was found to be 69%. As to `Cc1ccc(C(CCN(C)C)NC(=O)c2cccc(-c3ccccc3)c2)cc1` (configuration not stated), the EC50 at Urotensin-2 receptor is 813 nM. In addition, the Efficacy in assay [1] worked out at 45%. With `CN(C)CCC(NC(=O)c1ccc(-c2ccccc2)cc1)c1ccc(Cl)cc1` (configuration not stated), the Efficacy in assay [1] came to 116%. `CN(C)CC[C@@H](NC(=O)c1ccc(-c2ccc(Cl)cc2)cc1)c1ccc2ccccc2c1`: the EC50 at Urotensin-2 receptor was 457 nM. In addition, the Efficacy in assay [1] worked out at 53%. In the case of `CN(C)CCCC(NC(=O)c1ccc(-c2ccccc2)cc1)c1ccc(Cl)cc1` (configuration not stated), the EC50 at Urotensin-2 receptor is 316 nM. Also, the Efficacy in assay [1] came to 91%. The like results for `COc1ccc(-c2ccc(C(=O)NC(CCN(C)C)c3ccc(Cl)cc3)cc2)cc1` (configuration not stated) were, in that order, 74.1 nM and 143%. Take `CO[C@@H](C(=O)N[C@@H](CCN(C)C)c1ccc(Cl)cc1)c1ccccc1`: the Efficacy in assay [1] turned out to be 165%.

As to `CN(C)CCC1(c2ccc(Cl)cc2)Cc2ccccc2C(=O)O1` (configuration not stated), the concentration for a half-maximal effect (EC50) on Urotensin-2 receptor was not below 1120 nM. In the case of `CN(C)CCC(NC(=O)c1cccc(-c2ccccc2)c1)c1ccc(Cl)cc1` (configuration not stated), the 50% effective concentration (EC50) at Urotensin-2 receptor was 575 nM. In addition, the Efficacy in assay [1] is 92%. Consider `CO[C@@H](C(=O)N[C@@H](CCN(C)C)c1ccc2ccccc2c1)c1ccccc1`, for which the concentration giving a half-maximal response (EC50) at Urotensin-2 receptor is 741 nM. In assay [1], the Efficacy amounted to 140%. Turning to `CN(C)CC[C@H](NC(=O)c1ccc(-c2ccccc2)cc1)c1ccc(Cl)cc1`, the Efficacy in assay [1] was 116%. `CN(C)CCCC(NC(=O)c1ccccc1)c1ccc(Cl)cc1` (configuration not stated): the half-maximal effective concentration (EC50) on Urotensin-2 receptor is 3800 nM. Besides, the Efficacy in assay [1] is 77%. As for `CN(C)CCC(NC(=O)c1cccc(-c2ccc3ccccc3c2)c1)c1ccc(Cl)cc1` (configuration not stated), the EC50 on Urotensin-2 receptor was 363 nM. Also, the Efficacy in assay [1] was 41%. `CN(C)CCC(NC(=O)c1ccc(-c2ccccc2)cc1)c1ccc2ccccc2c1` (configuration not stated): on Urotensin-2 receptor, the EC50 is 120 nM. Moreover, the Efficacy in assay [1] came to 111%.

For the compound `CN(C)CCC(NC(=O)c1cccc(-c2ccc(Cl)cc2)c1)c1ccc(Cl)cc1` (configuration not stated), the EC50 at Urotensin-2 receptor is 437 nM. The Efficacy in assay [1] was found to be 63%. Turning to `CN(C)CCC(NC(=O)c1cccc(-c2ccc(Cl)cc2)c1)c1ccc2ccccc2c1` (configuration not stated), at Urotensin-2 receptor, the 50% effective concentration (EC50) is 1100 nM. Also, in assay [1], the Efficacy was 45%.

In the case of `CO[C@@H](C(=O)N[C@H](CCN(C)C)c1ccc(Cl)cc1)c1ccccc1`, the Efficacy in assay [1] stood at 112%.

Turning to `COc1ccc(-c2ccc(C(=O)NC(CCN(C)C)c3ccc4ccccc4c3)cc2)cc1` (configuration not stated), on Urotensin-2 receptor, the concentration for a half-maximal effect (EC50) was 105 nM. In assay [1], the Efficacy was 111%.

In the case of `CN(C)CCC(NC(=O)c1ccc(-c2ccc3ccccc3c2)cc1)c1ccc2ccccc2c1` (configuration not stated), the EC50 on Urotensin-2 receptor was 525 nM. In assay [1], the Efficacy worked out at 77%. On to `Cc1ccc(C(CCN(C)C)NC(=O)c2cccc(-c3ccc4ccccc4c3)c2)cc1` (configuration not stated), for which the pEC50 result in assay [2] is “inactive”. Besides, the Efficacy entry in assay [1] was “inactive”.

`CN(C)CC[C@H](NC(=O)c1ccc(-c2ccc(Cl)cc2)cc1)c1ccc2ccccc2c1`: the EC50 on Urotensin-2 receptor is 22.9 nM. Also, the Efficacy in assay [1] was determined as 129%. Take `CO[C@@H](C(=O)N[C@H](CCN(C)C)c1ccc2ccccc2c1)c1ccccc1`: the 50% effective concentration (EC50) on Urotensin-2 receptor was 2750 nM. The Efficacy in assay [1] was 53%.
